{"data": "Results of several laboratories", "note": "Each line is one published result; the experiments were not run side by side."}
{"Structure (SMILES)": "Brc1ccccc1/C=N/N=C/c1ccccc1Br", "observed": "DPPH scavenging", "measurement": "IC50", "result": "> 3000 µM"}
{"Structure (SMILES)": "CC(=NNC(=O)c1ccccc1O)c1ccc(Nc2nnc(-c3ccc(Cl)cc3)c3ccccc23)cc1", "tested on": "MCF7", "observed": "cell growth or viability", "technique": "MTT", "tested at": "5 µM", "measurement": "cell death", "result": "66.2%"}
{"Structure (SMILES)": "C=C(C)[C@@H]1CC[C@@H](C)C[C@H]1OCc1ccccc1", "tested on": "MCF7", "observed": "cell growth or viability", "technique": "MTT", "tested at": "30 µM", "time": "72 h", "measurement": "inhibition", "result": "31.6%"}
{"Structure (SMILES)": "CC(=O)c1nn(-c2ccc(C)cc2)/c(=N/N=C(\\C)c2ccc(NC(=O)c3ccccc3)cc2)s1", "tested on": "MCF7", "observed": "cell growth or viability", "technique": "MTT", "tested at": "0.156 µM", "measurement": "viability", "result": "9.14%"}
{"Structure (SMILES)": "CC(=NNC(=O)c1ccccc1Br)c1ccc(Nc2nnc(-c3ccc(Cl)cc3)c3ccccc23)cc1", "tested on": "MCF7", "observed": "cell growth or viability", "technique": "MTT", "tested at": "0.625 µM", "time": "24 h", "measurement": "viability", "result": "75.9%"}
{"Structure (SMILES)": "FC(F)(F)c1ccc(/C=N/N=C/c2ccc(C(F)(F)F)cc2)cc1", "observed": "DPPH scavenging", "measurement": "IC50", "result": "> 3000 µM"}
{"Structure (SMILES)": "CCN(CC)c1ccc(/C=N/c2ccc(F)cc2)c(O)c1", "observed": "DPPH scavenging", "measurement": "IC50", "result": "30.1 µM"}
{"Structure (SMILES)": "C=CC(=O)NC1CCN(c2ncc3ncnc(Nc4ccc(Oc5ccc6c(c5)ncn6C)c(C)c4)c3n2)CC1", "tested on": "NCI-H2126", "observed": "cell growth or viability", "measurement": "EC50", "result": "1.1 µM"}
{"Structure (SMILES)": "Clc1cccc(/C=N/N=C/c2cccc(Cl)c2)c1", "observed": "DPPH scavenging", "measurement": "IC50", "result": "2350 µM"}
{"Structure (SMILES)": "S=C(Nc1ccccc1)Nc1ccc(Oc2nnc(-c3ccc(Cl)cc3)c3ccccc23)cc1", "tested on": "MCF7", "observed": "cell growth or viability", "technique": "MTT", "tested at": "0.312 µM", "time": "24 h", "measurement": "viability", "result": "100%"}
{"Structure (SMILES)": "FC(F)(F)c1ccccc1/C=N/N=C/c1ccccc1C(F)(F)F", "observed": "DPPH scavenging", "measurement": "IC50", "result": "1680 µM"}
{"Structure (SMILES)": "CCN(CC)c1ccc(/C=N/c2ccc(F)c(Cl)c2)c(O)c1", "observed": "DPPH scavenging", "measurement": "IC50", "result": "47.6 µM"}
{"Structure (SMILES)": "CCOC(=O)c1nn(-c2cccc(Cl)c2)/c(=N/N=C(\\C)c2ccc(NC(=O)c3ccccc3)cc2)s1", "tested on": "MCF7", "observed": "cell growth or viability", "technique": "MTT", "tested at": "78 nM", "measurement": "viability", "result": "87.7%"}
{"Structure (SMILES)": "CC(=NNC(=O)c1ccccc1)c1ccc(Nc2nnc(-c3ccc(Cl)cc3)c3ccccc23)cc1", "tested on": "MCF7", "observed": "cell growth or viability", "technique": "MTT", "tested at": "5 µM", "time": "24 h", "measurement": "viability", "result": "5.18%"}
{"Structure (SMILES)": "COc1cccc(/C=N/N=C/c2cccc(OC)c2)c1", "observed": "DPPH scavenging", "measurement": "IC50", "result": "755 µM"}
{"Structure (SMILES)": "CC(=O)c1nn(-c2ccccc2Cl)/c(=N/N=C(\\C)c2ccc(NC(=O)c3ccccc3)cc2)s1", "tested on": "MCF7", "observed": "cell growth or viability", "technique": "MTT", "tested at": "5 µM", "measurement": "viability", "result": "6.17%"}
{"Structure (SMILES)": "COc1cc(/C=N/N=C/c2cc(OC)c(OC)c(OC)c2)cc(OC)c1OC", "observed": "DPPH scavenging", "measurement": "IC50", "result": "2390 µM"}
{"Structure (SMILES)": "CCOC(=O)c1nn(-c2cccc(Cl)c2)/c(=N/N=C(\\C)c2ccc(NC(=O)c3ccc(Cl)cc3)cc2)s1", "tested on": "MCF7", "observed": "cell growth or viability", "technique": "MTT", "tested at": "0.625 µM", "measurement": "viability", "result": "3.92%"}
{"Structure (SMILES)": "O=C(Nc1ccccc1)Nc1ccc(Oc2nnc(-c3ccc(Cl)cc3)c3ccccc23)cc1", "tested on": "MCF7", "observed": "cell growth or viability", "technique": "MTT", "tested at": "78 nM", "time": "24 h", "measurement": "viability", "result": "96.4%"}
